Compound activity: PubChem BioAssay, The Scripps Research Institute Molecular Screening Center
CHO parental Ca: counter-screen for OX1R antagonists: effect in parental CHO cells; parental CHO-K1, ATP-induced calcium, Fluo-8 fluorescence; inhibition, % at 5.6 µM; 0.63% of 330,000 active;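 active = inhibition above that plate's mean sample inhibition plus 3 SD, cut at about 26% in these data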;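 also: 0% = ATP-challenged DMSO wells and 100% = DMSO wells without ATP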
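Assay system – parental CHO cells · Reagent – ATP stimulus · Detection – intracellular calcium via Fluo-8 no-wash fluorescent dye · Evaluation – percent inhibition of ATP-evoked calcium rise, normalized to controls · Controls – ATP wells versus no-ATP DMSO wells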
OX1R antag-1: human HCRTR1 antagonism; O43613; CHO/OX1R cells, Fluo-8 calcium fluorescence, orexin A; inhibition, % at 5 µM; 0.43% of 330,000 active; AID 434989;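 active = inhibition above its plate's threshold, mean inhibition of all tested compounds on the plate plus 3 SD, cut at about 37% in these data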;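 also: 0% = orexin A challenge wells and 100% = SB-334867-A antagonist wells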
OX1R antag-2: blocks the human orexin 1 receptor | O43613 | OX1R-expressing cells, FRET antagonist read-out | inhibition, % at 6.6 µM | 1.8% of 330,000 active; in the data active = inhibition mostly above about 38%, no sharp cut-off; inactive = mostly below about 40%;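 also: 0% = agonist challenge alone and 100% = reference antagonist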
GalR3 antag: human GalR3 antagonism; inhibition, % at 3 µM; HEK293 GalR3-CNG cAMP membrane potential fluorescence; galR3 body fused to GalR1 C-terminus; O60755; 0.44% of 360,000 active;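 active = inhibition above the screen-wide average plus 3 SD, cut at about 13% in these data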;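 also: forskolin and galanin both at EC90 stimulate the cells; cAMP rise reported by CNG channel membrane potential dye signal; 0% = forskolin plus galanin with DMSO and 100% = forskolin alone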
Target sequence (O60755 1-299 limits assumed): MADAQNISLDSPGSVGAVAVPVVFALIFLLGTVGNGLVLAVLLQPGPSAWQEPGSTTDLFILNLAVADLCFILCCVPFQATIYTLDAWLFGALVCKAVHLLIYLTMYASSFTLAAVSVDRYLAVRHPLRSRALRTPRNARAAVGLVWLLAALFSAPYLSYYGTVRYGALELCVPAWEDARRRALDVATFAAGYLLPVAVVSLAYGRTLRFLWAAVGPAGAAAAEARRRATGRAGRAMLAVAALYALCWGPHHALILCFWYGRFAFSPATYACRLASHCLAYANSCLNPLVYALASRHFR
GPR7 antagonist: antagonists of human GPR7 (neuropeptides B/W receptor 1); 1.1% of 290,000 active; P48145; AID 1861; inhibition, % at 4.4 µM; GPR7-expressing cells, fluorescence antagonist assay; in the data active = inhibition above about 16%, passing the limit was not always enough;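 also: cells stimulated with the agonist NPW; 0% = agonist with vehicle and 100% = vehicle without agonist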
Target sequence (P48145 whole entry, looked up): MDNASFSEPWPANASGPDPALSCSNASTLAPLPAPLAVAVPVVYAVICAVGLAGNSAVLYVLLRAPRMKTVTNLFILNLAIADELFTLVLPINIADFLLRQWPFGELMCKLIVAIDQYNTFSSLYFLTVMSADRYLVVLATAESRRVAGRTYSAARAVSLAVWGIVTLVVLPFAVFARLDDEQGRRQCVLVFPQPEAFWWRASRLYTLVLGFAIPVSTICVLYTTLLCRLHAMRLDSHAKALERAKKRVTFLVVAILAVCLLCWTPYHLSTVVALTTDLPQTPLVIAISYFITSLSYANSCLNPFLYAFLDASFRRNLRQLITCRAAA
OX1R Fluo8 conf: OX1R (human) antagonism, confirmed. 38% of 1,100 active. shares compounds with OX1R antag-1. AID 492963. inhibition, % at 5 µM. CHO/OX1R cells, orexin A calcium Fluo-8 fluorescence; in the data active = inhibition above about 29%;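 also: 0% = agonist challenge alone and 100% = reference antagonist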
CHO Ca counter: signal in parental CHO cells, OX1R antagonist counter-screen; shares compounds with OX1R antag-1; inhibition, % at 5.6 µM; parental CHO-K1, ATP-induced calcium, Fluo-8 fluorescence; 9.3% of 1,100 active;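 active = inhibition above a per-plate limit, the mean inhibition of that plate's test compounds plus 3 SD, cut at about 25% in these data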;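 also: 0% = ATP challenge with DMSO and 100% = DMSO without ATP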
OX1R HTRF conf: OX1R (human) antagonism, HTRF confirmed | shares compounds with OX1R antag-2 | OX1R-expressing cells, HTRF antagonist assay | inhibition, % at 6.6 µM | 49% of 1,800 active | AID 492964; in the data active = inhibition above about 55%;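 also: CHO cells expressing OX1R stimulated with orexin A at about EC80; 0% = agonist challenge alone and 100% = reference antagonist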
CHO-K1 HTRF: signal in parental CHO-K1 cells, OX1R antagonist counter-screen; shares compounds with OX1R antag-2; HTRF counterscreen; inhibition, % at 6.6 µM; 48% of 1,800 active; AID 493232; in the data active = inhibition above about 17%;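 also: 0% = agonist challenge with vehicle and 100% = vehicle alone without agonist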
* = called active by the depositor; · = not tested or not shown. Most compounds without a hit are left out; they make up all but 3.1% or so of the library.

SMILES	CHO parental Ca	OX1R antag-1	OX1R antag-2	GalR3 antag	GPR7 antagonist	OX1R Fluo8 conf	CHO Ca counter	OX1R HTRF conf	CHO-K1 HTRF
CC(OC(=O)c1ccc(Cl)nc1)C(=O)NC1(C#N)CCCCC1 (configuration not stated)	0.7	-28.7	25.7	-1.1	·	·	·	·	·
CC(C)c1ccc(N=c2c([N+](=O)[O-])nn(-c3ccc4c(c3)OCCO4)n2O)cc1	-8.6	-23.8	10.8	-2.2	9.4	·	·	·	·
C=CCNc1oc(-c2cccc3ccccc23)nc1C#N	-12.4	42.9*	68.6*	-10.5	-7.3	15.9	1.2	54.7*	7.0
O=C1C=C(O)c2cccc(O)c2C1=O	-8.1	1.4	20.3	-7.5	·	·	·	·	·
Cn1c2ccc(Cl)cc2c2nc3ccccc3nc21	-14.4	31.1	90.7*	3.4	-11.3	40.3*	-9.0	91.8*	-0.6
O=c1c2cc([N+](=O)[O-])ccc2sn1-c1ccccc1	·	·	·	-5.8	·	·	·	·	·
CN(C)c1ccc(/C=C/c2ccc3ccccc3n2)cc1	14.1	62.2*	75.2*	·	5.8	52.2*	15.3	80.1*	8.2
O=C(Nc1nccs1)c1ccc(-c2ccc(F)c(Cl)c2)o1	-16.8	47.3*	97.4*	-5.7	-20.6	18.6	-15.3	71.8*	12.8
CCN(CC)C(=O)c1cc(S(=O)(=O)N2CCCCC2)c[nH]1	-9.2	-12.7	11.0	1.6	-4.9	·	·	·	·
CCN1CCN(c2ccc(S(=O)(=O)N3CCCCC3)cc2NC(=O)Cc2ccccc2)CC1	-23.2	-19.8	13.6	-0.3	·	·	·	·	·
CC(=O)N1N=C(c2ccco2)CC1c1ccc(Cl)o1 (configuration not stated)	6.0	1.3	-0.9	-0.6	4.0	·	·	·	·
O=C(CCn1c(=O)oc2ccccc21)NCc1ccco1	-1.1	-15.8	0.4	·	0.8	·	·	·	·
COCc1[nH]nc2c1C(c1ccc(F)cc1)N(c1ccccc1)C2=O (configuration not stated)	·	·	·	-6.0	·	·	·	·	·
Cn1c2ccccc2c2cc(/C=N/NC(=O)c3ccccc3F)ccc21	-17.0	31.8	102.4*	-3.7	0.5	23.0	-8.6	94.4*	8.3
COc1cccc(NC(=O)c2ccc(C(=O)c3ccccc3)o2)c1	1.0	53.1*	99.9*	0.8	-9.8	33.2*	-1.5	78.3*	9.1
C=CCN1C(=O)/C(=C/c2ccc(O)c(OC)c2)S/C1=N/c1nccs1	30.6	40.6	89.0*	-3.9	-9.9	36.3*	21.5	65.7*	12.7
COc1ccc(/C=c2\s/c(=C/C(=O)c3ccc(C)cc3)[nH]c2=O)c(OC)c1	8.6	47.1*	78.6*	-2.8	2.2	28.5	1.7	93.1*	9.6
COc1ccccc1-c1cnc(C(O)c2ccc(Cl)cc2)[nH]1 (configuration not stated)	·	·	·	-7.3	·	·	·	·	·
CC(=O)c1c(-c2ccc(Cl)cc2)c2ccccc2[nH]c1=O	-11.9	-21.3	11.5	-5.7	-7.7	·	·	·	·
Cc1cc(C(=O)NCc2cccc(Cl)c2)c2ccccc2n1	-11.3	26.1	86.8*	·	-9.5	30.9*	-2.7	66.9*	1.4
CCCc1cc(C(=O)Nc2cccc(Cl)c2)no1	-6.8	-29.3	11.3	·	-4.5	·	·	·	·
CCc1cc2c(SCC(=O)N(CC)c3c(N)n(Cc4ccccc4)c(=O)[nH]c3=O)ncnc2s1	-15.9	39.9	84.2*	-2.5	3.1	47.9*	-9.4	92.6*	1.3
CCN(CC)C(=O)CSc1nc2c(sc(=S)n2-c2ccccc2OC)c(=O)n1-c1ccccc1	-35.7	31.4	75.7*	-8.3	1.5	38.5*	-8.2	69.2*	0.6
CCN(CC)P(=O)(Nc1cccc(C(F)(F)F)c1)c1ccc(N(C)C)cc1NC(=O)c1ccco1 (configuration not stated)	-13.1	87.2*	82.0*	-12.5	-7.2	64.5*	-9.4	86.1*	-15.5
O=C(Nc1ccc2nc(-c3cccs3)c(-c3cccs3)nc2c1)N1CCOCC1	-1.8	21.1	73.0*	-7.3	-3.6	25.1	-0.1	43.7	14.2
SMILES	CHO parental Ca	OX1R antag-1	OX1R antag-2	GalR3 antag	GPR7 antagonist	OX1R Fluo8 conf	CHO Ca counter	OX1R HTRF conf	CHO-K1 HTRF
CCSC1=C(C#N)C(c2ccccc2Cl)C(C(=O)c2cccs2)C(O)(C(F)(F)F)N1 (configuration not stated)	-6.5	94.5*	95.2*	-1.8	-4.0	77.2*	-12.7	89.0*	-0.3
CCNc1oc(-c2cccc3ccccc23)nc1C#N	20.3	55.0*	89.2*	-3.0	-13.2	39.2*	1.9	78.1*	5.0
COc1ccccc1CCC(=O)Nc1ccc2c(c1)c(=O)n(C)n2Cc1cccc(C(F)(F)F)c1	·	·	·	-8.0	·	·	·	·	·
Cc1ccc(Nc2ccc(C(=O)O)cc2[N+](=O)[O-])cc1	-5.1	-21.4	2.6	8.5	-2.8	·	·	·	·
Cn1c(SCC(=O)NC2CCCCC2)nnc1-c1cc2cc(Cl)ccc2o1	12.4	-12.8	8.0	-2.7	1.1	·	·	·	·
COc1ccc(N(CC(=O)NCCc2cccc(C)c2)S(=O)(=O)c2c(C)noc2C)cc1	-23.2	81.3*	102.6*	·	-6.8	68.1*	-9.8	91.3*	5.1
O=C(C(=O)N1CCC(CNS(=O)(=O)c2ccccc2OC(F)(F)F)CC1)c1cc2ccccc2o1	·	·	·	-7.7	·	·	·	·	·
COc1cc(C(=O)OCC(=O)N2c3ccccc3NC(=O)C2(C)C)ccc1OCC(C)C	7.1	27.9	56.0*	-1.6	·	22.8	-2.7	56.2*	6.0
COC(=O)C1=C(C)N(C)C(=NCc2ccc3c(c2)OCO3)NC1c1cccc(F)c1 (configuration not stated)	·	·	·	-4.9	·	·	·	·	·
CCOc1ccccc1C(=O)Nc1ccc(C(=O)c2ccccc2)cc1	-20.9	16.9	55.4*	-9.5	-5.3	20.3	2.9	66.7*	17.9*
OC(CN1c2ccccc2Sc2ccccc21)Cn1nnc2ccccc21 (configuration not stated)	-20.4	42.2	62.8*	-3.5	-1.5	30.9*	-12.8	51.9	1.1
CC1=CSC2=NS(=O)(=O)CCN12	-11.6	-8.2	17.9	-2.9	-6.4	·	·	·	·
COC(=O)c1ccccc1NC(=O)CSc1nc(O)cc(=O)n1C1CCCC1	-8.3	30.9	78.3*	8.5	-1.8	50.5*	-12.6	88.4*	4.1
COc1cc(Cl)c(C)cc1NC(=O)c1cccc(OC)c1OC	-21.5	21.5	69.6*	-8.7	-6.7	6.5	-3.0	81.7*	13.0
CCn1c2ccccc2c2cc(NC(=O)c3cccc(OC)c3OC)ccc21	7.2	64.3*	86.6*	-0.4	-12.2	74.5*	-3.1	90.8*	13.9
Cc1ccc2c(c1)C(=O)c1c(C(=O)O)cccc1-2	-3.3	-15.3	24.8	1.9	-9.2	·	·	·	·
